Laboratory results taken from PMC7112766 (Science Advances, 2020).
“Also recorded” adds a separate entry of the source.

Assays:
I-A^b = biological target: T1, I-A^b (Mus musculus, UniProt P14434+P14483); experiment: MHC binding assay, inhibition of radiolabeled peptide binding, I-A^b
T1 sequence (P14434 24-256): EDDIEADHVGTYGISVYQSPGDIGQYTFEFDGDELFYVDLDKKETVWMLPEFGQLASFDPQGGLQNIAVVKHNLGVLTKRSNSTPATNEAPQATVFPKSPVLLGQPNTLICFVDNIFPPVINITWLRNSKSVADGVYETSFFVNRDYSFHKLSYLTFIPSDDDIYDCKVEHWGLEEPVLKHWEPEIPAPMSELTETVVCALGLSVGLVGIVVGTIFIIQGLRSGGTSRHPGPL
T1 sequence (P14483 28-265): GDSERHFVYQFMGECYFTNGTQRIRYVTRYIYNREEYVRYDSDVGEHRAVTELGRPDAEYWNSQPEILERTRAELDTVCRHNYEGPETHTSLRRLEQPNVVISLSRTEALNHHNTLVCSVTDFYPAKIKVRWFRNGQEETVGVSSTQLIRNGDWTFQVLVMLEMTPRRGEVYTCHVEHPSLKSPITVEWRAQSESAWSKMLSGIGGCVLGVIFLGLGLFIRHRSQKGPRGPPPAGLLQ
Outline: (§1)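 Class II MHC affinity-purified from mouse B cell lymphoma LB27.4. Complexes captured on Y3JP antibody-coated plates; bound cpm counted by microscintillation. Six peptide concentrations over a 100,000-fold range, ≥3 independent experiments. IC50 is the concentration giving 50% probe inhibition; unlabeled probe is the positive control.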

I-A^d = biological target: T2, I-A^d (Mus musculus, UniProt P01921+P04228); experiment: MHC binding assay, inhibition of radiolabeled peptide binding, I-A^d
T2 sequence (P04228 24-256): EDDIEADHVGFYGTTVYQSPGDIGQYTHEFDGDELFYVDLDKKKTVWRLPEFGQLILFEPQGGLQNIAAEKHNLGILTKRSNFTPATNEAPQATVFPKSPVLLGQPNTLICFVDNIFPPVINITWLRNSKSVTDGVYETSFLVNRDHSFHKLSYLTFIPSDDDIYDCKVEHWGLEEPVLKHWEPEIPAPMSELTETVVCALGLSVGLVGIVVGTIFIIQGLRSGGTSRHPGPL
T2 sequence (P01921 28-265): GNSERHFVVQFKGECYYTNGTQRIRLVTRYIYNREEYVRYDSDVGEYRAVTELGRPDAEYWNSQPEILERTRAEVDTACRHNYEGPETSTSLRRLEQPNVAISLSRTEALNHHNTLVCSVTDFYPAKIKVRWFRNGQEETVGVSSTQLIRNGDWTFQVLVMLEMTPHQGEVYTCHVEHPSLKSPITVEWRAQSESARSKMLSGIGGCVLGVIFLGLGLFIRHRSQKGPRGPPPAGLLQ
Outline: as §1

I-E^d = biological target: T3, I-E^d (Mus musculus, UniProt P01904+P01915); experiment: MHC binding assay, inhibition of radiolabeled peptide binding, I-E^d
T3 sequence (P01904 26-255): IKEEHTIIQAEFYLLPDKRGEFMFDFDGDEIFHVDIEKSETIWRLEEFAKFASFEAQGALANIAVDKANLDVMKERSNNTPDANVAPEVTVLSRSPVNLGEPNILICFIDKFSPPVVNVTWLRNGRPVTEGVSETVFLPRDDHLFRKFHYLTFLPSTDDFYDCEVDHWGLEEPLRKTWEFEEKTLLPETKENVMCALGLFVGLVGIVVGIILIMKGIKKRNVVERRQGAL
T3 sequence (P01915 27-264 limits assumed): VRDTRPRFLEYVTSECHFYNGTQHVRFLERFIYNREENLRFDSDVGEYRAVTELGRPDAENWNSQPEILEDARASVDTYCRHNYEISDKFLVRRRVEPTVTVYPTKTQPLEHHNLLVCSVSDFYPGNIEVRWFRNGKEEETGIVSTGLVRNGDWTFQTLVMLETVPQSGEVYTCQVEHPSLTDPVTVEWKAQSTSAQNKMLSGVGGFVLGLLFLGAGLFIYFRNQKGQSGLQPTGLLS

[1] = tested on: tetramer^+ CD44^hi CD4^+ T cells; details: mouse, in vivo
S. aureus = tested on: S. aureus; design: species or system S. aureus strain 923, a USA300 isolate; mice; details: mouse, in vivo
splenocytes [2] = details: mouse, in vivo
splenocytes [3] = assay type: cell-based, mouse; details: for IL-17A or IFNγ responses by ELISpot: 24 hours, 37°C
TFH cells = details: mouse, in vivo

With `CC[C@H](C)[C@H](NC(=O)[C@H](CCC(=O)O)NC(=O)[C@H](Cc1c[nH]cn1)NC(=O)[C@@H](NC(=O)[C@H](CCCCN)NC(=O)[C@H](Cc1c[nH]c2ccccc12)NC(=O)[C@H](CC(N)=O)NC(=O)[C@@H](NC(=O)[C@H](CCC(=O)O)NC(=O)[C@@H](N)Cc1ccc(O)cc1)C(C)C)[C@@H](C)O)C(=O)N[C@@H](CCCCN)C(=O)N[C@H](C(=O)N[C@@H](CCCCN)C(=O)NCC(=O)N[C@@H](Cc1c[nH]cn1)C(=O)N[C@@H](CC(N)=O)C(=O)O)C(C)C` [LkT/C] the IC50 (I-A^b) was 17.3 µM, the IC50 (I-A^d) was 3.21 µM and the IC50 (I-E^d) was 0.0022 µM.
Compound `CC[C@H](C)[C@H](N)C(=O)NCC(=O)NCC(=O)N[C@@H](CC(N)=O)C(=O)NCC(=O)N[C@@H](CO)C(=O)N[C@@H](Cc1ccccc1)C(=O)N[C@@H](CC(N)=O)C(=O)N[C@@H](Cc1ccc(O)cc1)C(=O)N[C@@H](CO)C(=O)N[C@@H](CCCCN)C(=O)N[C@H](C(=O)N[C@H](C(=O)N[C@@H](CO)C(=O)N[C@@H](Cc1ccc(O)cc1)C(=O)N[C@H](C(=O)O)[C@@H](C)O)[C@@H](C)CC)[C@@H](C)O` [LukE153–168] has an IC50 (I-A^b) of 0.586 µM.
In the case of `CC(C)[C@H](NC(=O)CNC(=O)[C@H](Cc1c[nH]c2ccccc12)NC(=O)[C@@H](N)CCCCN)C(=O)N[C@@H](CCCCN)C(=O)N[C@@H](C)C(=O)N[C@@H](CC(N)=O)C(=O)N[C@@H](CCC(=O)O)C(=O)N[C@@H](Cc1ccccc1)C(=O)N[C@H](C(=O)N[C@H](C(=O)N1CCC[C@H]1C(=O)N[C@@H](CC(=O)O)C(=O)NCC(=O)N[C@@H](CCCCN)C(=O)N[C@@H](CCCCN)C(=O)O)[C@@H](C)O)C(C)C` [LukE185–200], the IC50 (I-A^b) is reported as 4.05 µM.
With “LukE: leukotoxin E, His-tagged, purified from E. coli; antigen and vaccine” the “LukE-specific tetramer^+ CD44^hi CD4^+ T cells after vaccination” value [1] was “high frequencies; also recorded: strong LukE-specific T cell responses”, the “reduction of lesion size compared with control mice” value (S. aureus) was “approximately 40%” and the “protection against dermonecrosis (lesion size) after vaccination” value (S. aureus; sc) was “moderately strong protection against dermonecrosis; also recorded: weaker protection”. For the same compound, the “IL-17A and IFNγ responses, vaccination compared with SSTI” value (splenocytes [2]) was “stronger IL-17A and IFNγ responses”, the “LukE-specific IL-17A response after vaccination” value (splenocytes [2]) was “no differences in LukE-specific IL-17A responses” and the “IFNγ response by ELISpot” value (splenocytes [3]) was “weaker IFNγ; also recorded: moderate IFNg responses”. The “IL-17A and IFNγ responses, mice expressing H-2^d compared with H-2^b” value (splenocytes [3]) was “significantly stronger IL-17A and IFNγ responses”, the “IL-17A response by ELISpot” value (splenocytes [3]) was “strongest IL-17A responses; also recorded: strong IL-17A responses” and the “IL-17A or IFNγ responses by ELISpot” value (splenocytes [3]) was “minimal IL-17A or IFNγ responses; also recorded: no detectable responses”. The “LukE-specific TFH cells after vaccination” value (TFH cells) was “expanded a population of LukE-specific TFH cells; also recorded: expansion of LukE-specific TFH cells”.
With “LukS-PV: leukocidin S-PV, purified from E. coli, GST removed; sae-regulated antigen” the “IFNγ response by ELISpot” value (splenocytes [3]) was “weaker IFNγ; also recorded: moderate IFNg responses”, the “IL-17A and IFNγ responses, mice expressing H-2^d compared with H-2^b” value (splenocytes [3]) was “significantly stronger IL-17A and IFNγ responses” and the “IL-17A response by ELISpot” value (splenocytes [3]) was “strongest IL-17A responses; also recorded: strong IL-17A responses”. The “IL-17A or IFNγ responses by ELISpot” value (splenocytes [3]) was “minimal IL-17A or IFNγ responses; also recorded: no detectable responses”.
